Laboratory results as given in ChEMBL document CHEMBL1143014, “Cytotoxic activity of some natural and synthetic ent-kauranes” (J Nat Prod, 2007).

How the values were obtained:
Format in all cases: cell-based
[1] = tested on: A549; assay: Cytotoxicity against human A549 cells after 72 hrs; conditions: for EC50: Homo sapiens, A549, 72 h; for Activity: human, a549, 72 h
In short: (§1)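 Sulforhodamine B assay run per the NCI procedure. Cells grown at 37 °C, humidified 5% CO2, in RPMI-1640 with 25 mM HEPES, […], 10% (v/v) FBS and 100 µg/mL kanamycin. Compounds dissolved in DMSO (final ≤1% v/v) and applied continuously for 72 h. EC50 is the concentration cutting cell number by 50%, interpolated from dose-response data. Assays run in triplicate. Doxorubicin served as positive control.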

[2] = tested on: PC-3; assay: Cytotoxicity against human PC3 cells after 72 hrs; conditions: for EC50: Homo sapiens, PC-3, 72 h; for Activity: human, pc-3, 72 h; in short: as §1
[3] = tested on: 1A9; assay: Cytotoxicity against human 1A9 cells after 72 hrs; conditions: for EC50: Homo sapiens, 1A9, 72 h; for Activity: human, 1a9, 72 h; in short: as §1
[4] = tested on: MCF7; assay: Cytotoxicity against human MCF7 cells after 72 hrs; conditions: for EC50: Homo sapiens, MCF7, 72 h; for Activity: human, mcf7, 72 h; in short: as §1
[5] = tested on: KB; assay: Cytotoxicity against human KB cells after 72 hrs; conditions: for EC50: Homo sapiens, KB; for Activity: human, kb; in short: as §1
[6] = Cytotoxicity against human multidrug-resistant KB-VIN cells after 72 hrs; conditions: for EC50: Homo sapiens, KBVIN; for Activity: human, kb-vin; in short: as §1

SMILES | EC50 [1] [µM] | EC50 [2] [µM] | EC50 [3] [µM] | EC50 [4] [µM] | EC50 [5] [µM] | EC50 [6] [µM] | Activity [1] | Activity [2] | Activity [3] | Activity [4] | Activity [5] | Activity [6]
C=C1[C@@H]2CC[C@@H]3[C@@](CCC4[C@H](C(=O)OC)C/C(=N\NS(=O)(=O)c5ccc(C)cc5)C[C@]43C)(C2)[C@@H]1O (some centres not stated) | 24.5 | 15.8 | 7.5 | 18 | 18.1 | 20.4 |  |  |  |  |  | 
C=C1C(=O)[C@@]23CCC4[C@H](C(=O)OC)C[C@@H](OC(=O)[C@H](O)[C@@H](NC(=O)c5ccccc5)c5ccccc5)C[C@@]4(C)[C@@H]2CC[C@@H]1C3 (some centres not stated) | 1.7 | 0.6 | 0.4 | 1.5 | 2.6 | 3.5 |  |  |  |  |  | 
C=C1C(=O)[C@@]23CCC4[C@H](C(=O)OC)C[C@@H](OS(=O)(=O)c5ccc(C)cc5)C[C@@]4(C)[C@@H]2CC[C@@H]1C3 (some centres not stated) | 2.3 | 2.6 | 0.5 | 4.3 | 1.4 | 3.5 |  |  |  |  |  | 
COc1cccc2c1C(=O)c1c(O)c3c(c(O)c1C2=O)C[C@@](O)(C(=O)CO)C[C@@H]3O[C@H]1C[C@H](N)[C@H](O)[C@H](C)O1 [DOXORUBICIN] | 0.9 | 2 | 0.1 | 0.2 | 0.4 | 1.7 |  |  |  |  |  | 
C=C1C(=O)[C@@]23CCC4[C@H](C(=O)OC)C[C@@H](OC(=O)c5ccc6c(c5)OCO6)C[C@@]4(C)[C@@H]2CC[C@@H]1C3 (some centres not stated) | 19 | 9.2 | 3 | 21.4 | 1.1 | 3 |  |  |  |  |  | 
C=C1[C@@H]2CC[C@@H]3[C@@](CCC4[C@H](C(=O)O)C[C@@H](O)C[C@]43C)(C2)[C@@H]1O (some centres not stated) [ATRACTYLIGENIN] |  |  |  |  |  |  | Not Active | Not Active | Not Active | Not Active | Not Active | Not Active
C=C1C(=O)[C@@]23CCC4[C@H](C(=O)OC)C[C@@H](OC(=O)[C@@H]5OC(c6ccccc6)=N[C@H]5c5ccccc5)C[C@@]4(C)[C@@H]2CC[C@@H]1C3 (some centres not stated) | 2.2 | 2.2 | 1.8 | 11.8 | 3 | 4.8 |  |  |  |  |  | 
C=C1C(=O)[C@@]23CCC4[C@H](C(=O)OC)C[C@@H](OC(C)=O)C[C@@]4(C)[C@@H]2CC[C@@H]1C3 (some centres not stated) | 3.3 | 1.4 | 0.5 | 0.9 | 3.6 | 4 |  |  |  |  |  | 
C=C1C(=O)[C@@]23CCC4[C@H](C(=O)OC)CC(=O)C[C@@]4(C)[C@@H]2CC[C@@H]1C3 (some centres not stated) [ATRACTYLIGENIN METHYL ESTER] | 3.4 | 1.1 | 0.2 | 1 | 1.6 | 1.6 |  |  |  |  |  | 
C=C1C(=O)[C@@]23CCC4[C@H](C(=O)OC)C[C@@H](O)C[C@@]4(C)[C@@H]2CC[C@@H]1C3 (some centres not stated) | 1 | 4 | 0.3 | 2 | 1.5 | 2.6 |  |  |  |  |  | 
C=C1C(=O)[C@@]23CCC4[C@H](C(=O)OC)CCC[C@@]4(C)[C@@H]2CC[C@@H]1C3 (some centres not stated) | 4.4 | 3.1 | 0.7 | 5 | 1.3 | 1.3 |  |  |  |  |  | 
C=C1[C@@H]2CC[C@@H]3[C@@](CCC4[C@H](C(=O)OC)C[C@@H](O)C[C@]43C)(C2)[C@@H]1O (some centres not stated) [ATRACTYLIGENIN METHYL ESTER] |  |  |  |  |  |  | Not Active | Not Active | Not Active | Not Active | Not Active | Not Active
